Test system: Fibroblast
Assay: Multiplex assay against human fibroblast
Assay type: toxicity, cell-based
In short: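 Cells were classed with CellPathfinder machine-learning gating, first as Hoechst high-intensity objects or normal cells, then (normal cells) as healthy, pyknosed or fragmented nuclei, and finally (pyknosed cells) as mitotic or apoptotic. Staining of live cells at seeding used Hoechst33342, BioTracker Green Microtubule Cytoskeleton Dye, MitoTracker Red and Annexin V Alexa Fluor 680, with imaging on a CQ1 microscope at 37°C and 5% CO2 after compound addition. Tubulin, mitochondrial-mass and membrane-permeability phenotypes are per cents of healthy-nucleus cells.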

[1] = 12 h, 1 µM, compound concentration 1 uM, replicate 1
[2] = 12 h, 1 µM, compound concentration 1 uM, replicate 2
[3] = 12 h, 10 µM, compound concentration 10 uM, replicate 1
[4] = 12 h, 10 µM, compound concentration 10 uM, replicate 2
[5] = 24 h, 1 µM, compound concentration 1 uM, replicate 1
[6] = 24 h, 1 µM, compound concentration 1 uM, replicate 2
[7] = 24 h, 10 µM, compound concentration 10 uM, replicate 1
[8] = 24 h, 10 µM, compound concentration 10 uM, replicate 2
[9] = 48 h, 1 µM, compound concentration 1 uM, replicate 1
[10] = 48 h, 1 µM, compound concentration 1 uM, replicate 2
[11] = 48 h, 10 µM, compound concentration 10 uM, replicate 1
[12] = 48 h, 10 µM, compound concentration 10 uM, replicate 2

Compound: O=c1cc(N2CCOCC2)oc2c(-c3cccc4c3sc3ccccc34)cccc12
- Population Apoptotic (%) [1]: 65%
- Population Fragmented Nuclei (%) [1]: 23%
- Population Healthy Nuclei (%) [1]: 44%
- Population Hoechst High Intensity Objects (%) [1]: 13%
- Population Membrane Permeable-Phenotype (%) [1]: 32%
- Population Mitochondria Different-Phenotype (%) [1]: 5%
- Population Mitotic Cells (%) [1]: 34%
- Population Normal (%) [1]: 86%
- Population Pyknosed Nuclei (%) [1]: 32%
- Population Tubulin-Different-Phenotype (%) [1]: 36%
- Total Cell Count [1]: 136
- Population Apoptotic (%) [2]: 100%
- Population Fragmented Nuclei (%) [2]: 15%
- Population Healthy Nuclei (%) [2]: 77%
- Population Hoechst High Intensity Objects (%) [2]: 10%
- Population Membrane Permeable-Phenotype (%) [2]: 2%
- Population Mitochondria Different-Phenotype (%) [2]: 6%
- Population Mitotic Cells (%) [2]: 0%
- Population Normal (%) [2]: 90%
- Population Pyknosed Nuclei (%) [2]: 6%
- Population Tubulin-Different-Phenotype (%) [2]: 14%
- Total Cell Count [2]: 79
- Population Apoptotic (%) [3]: 61%
- Population Fragmented Nuclei (%) [3]: 35%
- Population Healthy Nuclei (%) [3]: 28%
- Population Hoechst High Intensity Objects (%) [3]: 13%
- Population Membrane Permeable-Phenotype (%) [3]: 30%
- Population Mitochondria Different-Phenotype (%) [3]: 28%
- Population Mitotic Cells (%) [3]: 38%
- Population Normal (%) [3]: 86%
- Population Pyknosed Nuclei (%) [3]: 36%
- Population Tubulin-Different-Phenotype (%) [3]: 95%
- Total Cell Count [3]: 171
- Population Apoptotic (%) [4]: 31%
- Population Fragmented Nuclei (%) [4]: 19%
- Population Healthy Nuclei (%) [4]: 45%
- Population Hoechst High Intensity Objects (%) [4]: 16%
- Population Membrane Permeable-Phenotype (%) [4]: 23%
- Population Mitochondria Different-Phenotype (%) [4]: 90%
- Population Mitotic Cells (%) [4]: 68%
- Population Normal (%) [4]: 83%
- Population Pyknosed Nuclei (%) [4]: 34%
- Total Cell Count [4]: 70
- Population Apoptotic (%) [5]: 57%
- Population Fragmented Nuclei (%) [5]: 19%
- Population Healthy Nuclei (%) [5]: 60%
- Population Hoechst High Intensity Objects (%) [5]: 9%
- Population Membrane Permeable-Phenotype (%) [5]: 31%
- Population Mitochondria Different-Phenotype (%) [5]: 2%
- Population Mitotic Cells (%) [5]: 42%
- Population Normal (%) [5]: 90%
- Population Pyknosed Nuclei (%) [5]: 20%
- Population Tubulin-Different-Phenotype (%) [5]: 39%
- Total Cell Count [5]: 151
- Population Apoptotic (%) [6]: 60%
- Population Fragmented Nuclei (%) [6]: 11%
- Population Healthy Nuclei (%) [6]: 82%
- Population Hoechst High Intensity Objects (%) [6]: 6%
- Population Membrane Permeable-Phenotype (%) [6]: 9%
- Population Mitochondria Different-Phenotype (%) [6]: 9%
- Population Mitotic Cells (%) [6]: 40%
- Population Normal (%) [6]: 93%
- Population Pyknosed Nuclei (%) [6]: 6%
- Population Tubulin-Different-Phenotype (%) [6]: 15%
- Total Cell Count [6]: 86
- Population Apoptotic (%) [7]: 77%
- Population Fragmented Nuclei (%) [7]: 28%
- Population Healthy Nuclei (%) [7]: 45%
- Population Hoechst High Intensity Objects (%) [7]: 14%
- Population Membrane Permeable-Phenotype (%) [7]: 19%
- Population Mitochondria Different-Phenotype (%) [7]: 40%
- Population Mitotic Cells (%) [7]: 22%
- Population Normal (%) [7]: 85%
- Population Pyknosed Nuclei (%) [7]: 26%
- Population Tubulin-Different-Phenotype (%) [7]: 95%
- Total Cell Count [7]: 160
- Population Apoptotic (%) [8]: 66%
- Population Fragmented Nuclei (%) [8]: 14%
- Population Healthy Nuclei (%) [8]: 21%
- Population Hoechst High Intensity Objects (%) [8]: 6%
- Population Membrane Permeable-Phenotype (%) [8]: 50%
- Population Mitochondria Different-Phenotype (%) [8]: 70%
- Population Mitotic Cells (%) [8]: 33%
- Population Normal (%) [8]: 94%
- Population Pyknosed Nuclei (%) [8]: 63%
- Population Tubulin-Different-Phenotype (%) [8]: 70%
- Total Cell Count [8]: 86
- Population Apoptotic (%) [9]: 60%
- Population Fragmented Nuclei (%) [9]: 33%
- Population Healthy Nuclei (%) [9]: 56%
- Population Hoechst High Intensity Objects (%) [9]: 11%
- Population Membrane Permeable-Phenotype (%) [9]: 21%
- Population Mitochondria Different-Phenotype (%) [9]: 7%
- Population Mitotic Cells (%) [9]: 40%
- Population Normal (%) [9]: 88%
- Population Pyknosed Nuclei (%) [9]: 10%
- Population Tubulin-Different-Phenotype (%) [9]: 27%
- Total Cell Count [9]: 167
- Population Apoptotic (%) [10]: 50%
- Population Fragmented Nuclei (%) [10]: 18%
- Population Healthy Nuclei (%) [10]: 76%
- Population Hoechst High Intensity Objects (%) [10]: 6%
- Population Membrane Permeable-Phenotype (%) [10]: 17%
- Population Mitochondria Different-Phenotype (%) [10]: 2%
- Population Mitotic Cells (%) [10]: 50%
- Population Normal (%) [10]: 93%
- Population Pyknosed Nuclei (%) [10]: 4%
- Population Tubulin-Different-Phenotype (%) [10]: 24%
- Total Cell Count [10]: 97
- Population Apoptotic (%) [11]: 68%
- Population Fragmented Nuclei (%) [11]: 51%
- Population Healthy Nuclei (%) [11]: 23%
- Population Hoechst High Intensity Objects (%) [11]: 12%
- Population Membrane Permeable-Phenotype (%) [11]: 17%
- Population Mitochondria Different-Phenotype (%) [11]: 37%
- Population Mitotic Cells (%) [11]: 31%
- Population Normal (%) [11]: 87%
- Population Pyknosed Nuclei (%) [11]: 25%
- Population Tubulin-Different-Phenotype (%) [11]: 80%
- Total Cell Count [11]: 173
- Population Apoptotic (%) [12]: 64%
- Population Fragmented Nuclei (%) [12]: 27%
- Population Healthy Nuclei (%) [12]: 55%
- Population Hoechst High Intensity Objects (%) [12]: 10%
- Population Membrane Permeable-Phenotype (%) [12]: 6%
- Population Mitochondria Different-Phenotype (%) [12]: 48%
- Population Mitotic Cells (%) [12]: 35%
- Population Normal (%) [12]: 90%
- Population Pyknosed Nuclei (%) [12]: 17%
- Population Tubulin-Different-Phenotype (%) [12]: 88%
- Total Cell Count [12]: 90
